Assay results reported in ChEMBL document CHEMBL1157302, “Quinone reductase induction as a biomarker for cancer chemoprevention” (J Nat Prod, 2006).
Active and inactive are the calls of the source. The calls are words filed in the database; no cut-off is given here.

Experiments:
[1] = Inhibition of mouse Hepa-1c1c7 cells assessed as cell viability; type: functional, cell-based
Procedure, shortened: (§1)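 Cell viability of wild-type and both mutant Hepa 1c1c7 lines measured alongside QR induction; IC50 = half-maximal inhibitory concentration of viability, mean ± SD, n = 2.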

[2] = Inhibition of mouse Hepa-1c1c7 TAOc1Bprc1 mutant cells assessed as cell viability; type: functional; procedure, shortened: as §1
HepG2 [3] = test: Induction of antioxidant response element activity in human HepG2 cells at 10 uM by luciferase based chemiluminescence assay; type: functional, cell-based
Procedure, shortened: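 HepG2 human hepatoma cells stably transfected with an ARE-luciferase plasmid were treated with test agent at 10 µM, with DMSO (0.5% final) as vehicle control. Luciferase was read by chemiluminescence and expressed as fold induction over control, as means of three determinations ± SD. Significance was tested by Student's t-test (p < 0.05).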

[4] = Inhibition of mouse Hepa-1c1c7 Bprc1 mutant cells assessed as cell viability; type: functional; procedure, shortened: as §1
[5] = Chemoprevention index, ratio of IC50 for mouse Hepa-1c1c7 cells to drug level required to double specific NADPH:quinone reductase activity in mouse Hepa-1c1c7 cells; type: functional
Procedure, shortened: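 QR induction measured in wild-type Hepa 1c1c7 murine hepatoma cells and two mutant lines (one lacking a functional Ah receptor, one unable to move receptor–ligand complex to the nucleus) by a previously described method; concentrations 2-30 µM; CD = concentration doubling specific QR activity; chemoprevention index = cell-viability IC50 divided by CD.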

[6] = Chemoprevention index, ratio of IC50 for mouse Hepa-1c1c7 Bprc1 mutant cells to drug level required to double specific NADPH:quinone reductase activity in mouse Hepa-1c1c7 Bprc1 mutant cells; type: functional
Procedure, shortened: (§2)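 Hepa 1c1c7 mutant lines; the index is the IC50 for cell viability (half-maximal inhibition; mean ± SD, n = 2) divided by the concentration that doubles QR specific activity (CD) in the same mutant line.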

[7] = Chemoprevention index, ratio of IC50 for mouse Hepa-1c1c7 TAOc1Bprc1 mutant cells to drug level required to double specific NADPH:quinone reductase activity in mouse Hepa-1c1c7 TAOc1Bprc1 mutant cells; type: functional; procedure, shortened: as §2
Rattus norvegicus [8] = test: Toxicity in DMBA-induced mammary carcinogenesis in Sprague-Dawley rat assessed as body weight changes up to 20000 mg/kg administered 7 days pre-DMBA challenge continued for 7 days post-DMBA challenge assessed after 120 days; type: organism-based; design: dose 20000 mg/kg; details: in vivo, 2880 h
Procedure, shortened: (§3)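 Dose-finding prior to tumor study: diets with 1000, 2000, 3000, 4000, 5000 and 20 000 mg/kg diet; toxicity judged by body weight change and necropsy.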

Rattus norvegicus [9] = test: Inhibition of DMBA-induced mammary carcinogenesis in Sprague-Dawley rat assessed as increase in tumor latency at 5000 mg/kg administered 7 days pre-DMBA challenge continued for 7 days post-DMBA challenge assessed after 120 days; type: functional, organism-based; design: dose 5000 mg/kg
Procedure, shortened: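 Female Sprague-Dawley rats given DMBA, as described previously; test agent in diet at 2500 or 5000 mg/kg diet from 7 days before to 7 days after DMBA, then unsupplemented diet; 20 rats/group; tumor latency, incidence over 120 days and body weight recorded.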

Rattus norvegicus [10] = test: Toxicity in DMBA-induced mammary carcinogenesis in Sprague-Dawley rat assessed as necropsy up to 20000 mg/kg administered 7 days pre-DMBA challenge continued for 7 days post-DMBA challenge assessed after 120 days; type: organism-based; design: dose 20000 mg/kg; details: in vivo, 2880 h; procedure, shortened: as §3
HepG2 [11] = test: Induction of antioxidant response element activity in human HepG2 cells by luciferase based chemiluminescence assay; type: functional, cell-based
Procedure, shortened: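 HepG2 human hepatoma cells stably transfected with an ARE-luciferase plasmid; treated with 1.9-30 µM test agent, 10 µM 4′-bromoflavone or 10 µM sulforaphane positive controls, DMSO 0.5% final as vehicle control; chemiluminescence luciferase read-out as fold over control; mean of three determinations ± SD, Student's t-test p < 0.05.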

[12] = Inhibition of 7,12-dimethylbenz[a]anthracene-induced preneoplastic lesions in a mouse mammary gland culture at 10 ug/mL; type: functional
HepG2 [13] = test: Cytotoxicity against human HepG2 cells at 7.5 to 30 uM; type: functional, cell-based

Structure (SMILES) | IC50 [1] [µM] | IC50 [2] [µM] | Activity (HepG2 [3]) | IC50 [4] [µM] | Ratio [5] | Ratio [6] | Ratio [7] | Activity (Rattus norvegicus [8]) | Activity (Rattus norvegicus [9]) | Activity (Rattus norvegicus [10]) | Activity (HepG2 [11]) | inhibition at 10 µg/mL [12] [%] | Activity (HepG2 [13])
O=c1cc(-c2ccc(Br)cc2)oc2ccccc12 | > 62.5 | > 62.5 | Active | > 62.5 | >2700 |  |  |  |  |  |  |  | 
C[S+]([O-])CCCCN=C=S (centres undefined) [SULFORAPHANE] | 6.3 | 5.9 | Active | 7.6 | 21 | 16 | 18 |  |  |  |  |  | 
O=C(/C=C/c1ccc(O)cc1)c1ccc(O)cc1O [ISOLIQUIRITIGENIN] | 19.6 | 22 |  | 16.2 | 11 | 2 | 10 | Non-toxic | Active | Non-toxic | Dose-dependent effect | 76 | inactive
